Measured values gathered from unrelated publications.
Compare with care: the assays were run in different laboratories.
Effect on: cell growth or viability

COc1cc(OC)c2c(=O)cc(-c3ccc(N(C)C)cc3)oc2c1-c1c(OC)cc(OC)c2c(=O)cc(-c3ccc(N(C)C)cc3)oc12
CC50 (HS27; MTT; 24 h): > 200 µM

CC(C)(C)CC(C)(C)Nc1c(-c2cccnc2)nc2ncccn12
viability (MDA-MB-231; MTT; 25 µM; 48 h): 85.2%

CC1(C)OC[C@@]2(C)[C@H]3CC[C@@H]4CN(Cc5cccs5)[C@@H](C5=CCOC5=O)C[C@H]4[C@]3(C)CC[C@H]2O1
cell death (MRC5; ATP luminescence; 25 µM; 72 h): -0.9%

CC(C)(C)CC(C)(C)Nc1c(-c2ccccc2)nc2ncccn12
viability (MDA-MB-231; MTT; 25 µM; 48 h): 58.2%

CCCCN1C[C@H]2CC[C@@H]3[C@]4(C)COC(C)(C)O[C@@H]4CC[C@@]3(C)[C@@H]2C[C@@H]1C1=CCOC1=O
cell death (MRC5; ATP luminescence; 25 µM; 72 h): 33.7%

COc1ccc(COc2ccc(NC(=O)NC[C@H]3O[C@H](n4cc(C)c(=O)[nH]c4=O)C[C@@H]3O)cc2)cc1
CC50 (MRC5): > 50 µM

COc1cc(C)cc2oc(-c3ccc(N(C)C)cc3)cc(=O)c12
CC50 (HS27; MTT; 24 h): 141 µM

CC(C)(C)CC(C)(C)Nc1c(-c2cccc(C#N)c2)nc2ncccn12
viability (MDA-MB-231; MTT; 25 µM; 48 h): 75.8%

COc1cc(OC)c2c(=O)cc(-c3ccc(C(F)(F)F)cc3)oc2c1
CC50 (HS27; MTT; 24 h): > 200 µM

NCC(NC(=O)c1ccc(-c2ccc(C(F)(F)F)c(F)c2)[nH]1)c1nc(CO)cs1 (stereo not drawn)
CC50 (U87.CD4.CXCR4; XTT; 72 h): 35 µM

CC1(C)OC[C@@]2(C)[C@H]3CC[C@@H]4CN(Cc5ccc(C(F)(F)F)cc5)[C@@H](C5=CCOC5=O)C[C@H]4[C@]3(C)CC[C@H]2O1
cell death (MRC5; ATP luminescence; 25 µM; 72 h): 7.1%

COc1cc(C)cc2oc(-c3ccc(Br)cc3)cc(=O)c12
CC50 (HS27; MTT; 24 h): > 200 µM
